Results on nine substances are retold here after PMC6492960 (Oncoimmunology, 2019).

Assay [1] concerns splenocytes of immunised HLA-DP4 transgenic mice (IFNγ). Type of assay: cell-based, mouse. The following applies: anti-CD4 20 µg/ml, 15 min prior to peptide. The method in brief:
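HLA-A2.1/HLA-DP4/hCD4 transgenic mice (8–12 weeks) immunised s.c. at tail base on days 0, 7 and 14 with 25 µg peptide in PBS emulsified with CpG ODN 1826 and MPLA (5 µg each). Spleens taken day 20. Splenocytes (5 × 10^5/well) given anti-CD4 GK1.5 before 10µg/ml peptide; quadruplicate wells, 40 h, 37°C, 5% CO2. LPS positive control. Spots counted automatically.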

Assay [2] deals with TCR α and β chain CDR3 of CD4+ CFSE^high and CFSE^low cells. Briefly: TCR α and β CDR3 repertoire diversity of sorted CD4+ CFSE high/low cells. The settings on record: for Diversity Index (D50) TRA / Diversity Index (D50) TRB: day 10, non-normalised. The arrangement: species or system human. The method in brief: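 CD25-depleted human PBMCs were labelled with 5µM CFSE for 5 min at room temperature and cultured at 1.5-2x10^6/ml with 10μg/ml citrullinated peptide or vehicle. On day 10 they were stained for CD4/CD8 and sorted into CD4+ CFSEhigh and CFSElow populations. RNA then went through RT-PCR, ARM-PCR with human TCR α/β primers, and NGS bulk sequencing. D50 is the percentage of clones accounting for the cumulative 50% of CDR3 counts.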

Assay [3] has as its system splenocytes of immunised HLA-DR4 transgenic mice. The assay can be described thus: Epitope mapping, HLA-DR4 transgenic mice. Type of assay: cell-based, mouse. The following applies: Supplementary Figure 3.
The target of assay [4] is HLA-DP4 (HLA-DPA*0103 α chain / HLA-DPB*0401 β chain) (human). The assay can be described thus: ELISA.
The subject of the next assay is HLA-DP4. The settings on record: cited from earlier work.
Setting [5] is: donor BD0008, CD4+ CFSE^High (non-proliferating).
Setting [6] is: donor BD0008, CD4+ CFSE^Low (proliferating).
[7] abbreviates: donor BD0011, CD4+ CFSE^High (non-proliferating).
The mark [8] stands for this setting: donor BD0011, CD4+ CFSE^Low (proliferating).

With “cit-SYVTTST-cit-TYSLGSAL-cit-PSTS [Vimentin 28-49 cit]”, the “IFNγ ELISpot response in presence of CD4 blocking antibody” value (shortened to “IFNγ ELISpot response in presence”) in assay [1] is reported as “Responses were lost”. The “Diversity Index (D50) TRA” value in assay [2] (setting [5]) turned out to be 12.8; in assay [2] (setting [6]), 0.4. Also, the entries for the “Diversity Index (D50) TRB” value in assay [2] (setting [5]) and in assay [2] (setting [6]) were 17 and 0.2, respectively. In addition, the “TCR clonality of responding CD4 T cells” value in assay [2] (donor BD0008, compared with non-proliferating CD4 population) was “a bias of TCR Vβ and Vα sequences among CD4+ proliferating cells (CFSE^low)”.
As for “LPNFSSLNL-cit-ETNLDSLPL [Vimentin 415-433 cit]”, the “IFNγ ELISpot response in presence” value in assay [1] was “Responses were lost”. Also, in assay [2] (setting [7]), the “Diversity Index (D50) TRA” value is on record as 9.9 and the “Diversity Index (D50) TRB” value is on record as 5.9. Moreover, in assay [2] (setting [8]), the “Diversity Index (D50) TRA” value is listed as 0.7 and the “Diversity Index (D50) TRB” value was determined as 0.5. In assay [2] (donor BD0011, compared with non-proliferating CD4 population), the “TCR clonality of responding CD4 T cells” value is “a bias of TCR Vβ and Vα sequences among CD4+ proliferating cells (CFSE^low)”.
As for “VIGMDVAASEFF-cit-SG [Enolase 241-255 cit]”, the “shorter epitope mapping in HLA-DR4 transgenic mice” value in assay [3] is recorded as “consistent with findings in the HLA-DR4 transgenic mice mapping shorter peptide sequences”.
Same read-out and setting: the same measure for “FSSLNL-cit-ETNLDSL [Vimentin 418-431 cit]”: “consistent with findings in the HLA-DR4 transgenic mice mapping shorter peptide sequences”.
“non-biotinylated Hepatitis B surface antigen aa 181–193 peptide” had a percent inhibition of the binding of the biotinylated Hepatitis B peptide in assay [4] of 50%.
On to “cit-SYVTTST-cit-TYSLGS [Vimentin 28-42 cit]”, for which the “shorter epitope mapping in HLA-DR4 transgenic mice” value in assay [3] is recorded as “consistent with findings in the HLA-DR4 transgenic mice mapping shorter peptide sequences”.
For LQYM-cit-ADQAAGGLR [collagen II], in the assay with HLA-DP4, the “binding to HLA-DP4 (literature)” value is “not to bind to HLA-DP4”.
For NQDFTN-cit-INKLKNS [fibrinogen], in the assay with HLA-DP4, the “binding to HLA-DP4 (literature)” value is “not to bind to HLA-DP4”.
For the substance “VIGMDVAASEFF-cit-SGKYDLD [Enolase 241-260 cit]”, the “IFNγ ELISpot response in presence” value in assay [1] is given as “Responses were lost”.
